Experimental data as given in ChEMBL document CHEMBL5032510, “Identification of Novel Fused Heteroaromatics-Based MALT1 Inhibitors by High-Throughput Screening to Treat B Cell Lymphoma” (J Med Chem, 2021).
Activity calls are given as the source filed them. No cut-off for these calls is given here.

Key:
[1] = Induction of apoptosis in human HBL1 cells assessed as late apoptotic cells at 5 uM measured after 24 hrs by Annexin V-FITC/ Propidium iodide staining based flow cytometry (reference value: 4.77%); type: functional
TMD8 = assay: Induction of apoptosis in human TMD8 cells assessed as late apoptotic cells at 10 uM measured after 24 hrs by Annexin V-FITC/ Propidium iodide staining based flow cytometry (reference value: 2.19%); type: functional
[2] = molecular target: T1, Mucosa-associated lymphoid tissue lymphoma translocation protein 1 (Homo sapiens) (UniProt Q9UDY8); assay: Inhibition of MALT1 in human TMD8 cells assessed as decrease in RelB substrate cleavage at 8 uM preincubated for 30 mins followed by proteosome inhibitor MG-132 addition and measured after 2 hrs by Western blot analysis; type: cell-based; conditions: time 2.5 hrs
T1 sequence (whole entry): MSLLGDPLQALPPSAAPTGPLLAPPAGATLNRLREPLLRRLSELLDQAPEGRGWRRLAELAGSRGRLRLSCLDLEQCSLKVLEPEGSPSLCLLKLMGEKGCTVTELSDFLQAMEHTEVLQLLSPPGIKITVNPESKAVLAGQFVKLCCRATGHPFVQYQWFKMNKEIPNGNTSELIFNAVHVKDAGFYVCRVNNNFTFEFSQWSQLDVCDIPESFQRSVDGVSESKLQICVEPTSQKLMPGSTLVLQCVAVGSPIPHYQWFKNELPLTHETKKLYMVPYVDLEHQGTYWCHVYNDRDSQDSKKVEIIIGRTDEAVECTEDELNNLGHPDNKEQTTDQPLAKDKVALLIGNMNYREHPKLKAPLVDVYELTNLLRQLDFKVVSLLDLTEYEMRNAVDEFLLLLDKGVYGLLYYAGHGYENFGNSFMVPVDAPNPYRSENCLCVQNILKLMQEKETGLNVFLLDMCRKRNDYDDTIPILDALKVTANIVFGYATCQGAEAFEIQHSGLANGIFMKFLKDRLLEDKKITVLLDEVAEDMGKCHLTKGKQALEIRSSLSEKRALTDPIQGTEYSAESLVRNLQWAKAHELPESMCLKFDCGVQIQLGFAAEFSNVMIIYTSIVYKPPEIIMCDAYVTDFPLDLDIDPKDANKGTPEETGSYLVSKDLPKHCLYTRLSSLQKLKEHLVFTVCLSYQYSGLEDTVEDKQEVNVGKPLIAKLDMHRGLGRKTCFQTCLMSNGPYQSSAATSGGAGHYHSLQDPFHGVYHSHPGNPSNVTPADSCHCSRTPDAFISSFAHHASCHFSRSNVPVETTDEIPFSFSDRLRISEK
Outline: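 Cells were grown in RPMI with 10% FBS, 2 mM glutamine and 10 mM HEPES at 37 °C, 5% CO₂. Pretreated 30 min with compound (4 and 8 μM), then 10 μM MG-132 for 2 h. 20−75 μg total protein run on SDS-PAGE, blotted to PVDF, probed for RelB, detected by HRP chemiluminescence. β-actin was the loading control.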

[3] = Induction of apoptosis in human HBL1 cells assessed as viable cells at 5 uM measured after 24 hrs by Annexin V-FITC/ Propidium iodide staining based flow cytometry (reference value: 88.1%); type: functional; conditions: read-out: Activity
[4] = Drug concentration in tumor of NCG mouse xenografted with human TMD8 cells at 30 mg/kg/day, ip measured after 13 days; type: ADME, organism-based, Neoplasm; conditions: time 13 day, read-out: Drug uptake
Outline: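 TMD8 cells (5 × 10⁶) were implanted subcutaneously into the right flank of 6-week-old female NCG mice. At day 10, when tumors were palpable, mice were randomized into groups of eight. Dosing was ip at 30 mg/kg for 13 consecutive days; controls received HPBCD (20% PEG 400) ip. TGI was based on mean tumor weight of treated versus control groups. Intratumoral drug level was measured after 13 days of dosing.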

For COc1ccc(OC)c(NC(=O)c2sc(=S)n(-c3ccc(C(F)(F)F)cc3)c2NC(=O)CCl)c1, the Activity [1] was 17.3%, the Activity (TMD8) was 42.7% and the inhibition [2] was “Active”. It also gave a viability at 5 µM [3] of 38.8% and a concentration at 312 h [4] of 1130 ng/g.
